Common to all, as to type: functional
The test system of assay [1] is Brassica rapa subsp. oleifera. Kind of assay: Herbicidal activity against Brassica rapa subsp. oleifera assessed as inhibition of root growth at 100 ug/mL at 28 degC. A digest of the protocol: (§1)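 Rape seeds soaked 4 h in distilled water, then 15 per 6 cm dish on filter paper wetted with 2 mL aqueous test solution (emulsified if needed); germinated 65 h at 28 ± 1 °C in darkness. Mean length of 10 roots per dish measured; percentage inhibition calculated against distilled-water check.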

Assay [2] has as its system Echinochloa crus-galli. Kind of assay: Herbicidal activity against Echinochloa crus-galli (barnyard grass) assessed as inhibition of seedling growth at 10 ug/mL at 28 degC. The essentials:
(§2)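 Ten barnyardgrass seeds placed in cup over glass beads and filter paper holding 5 mL aqueous test solution (emulsified if needed); germinated 65 h at 28 ± 1 °C under light. Mean above-ground seedling height per cup measured; inhibition percentage derived.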

For assay [3], the system named is Pseudomonas amygdali pv. lachrymans. Kind of assay: Fungicidal activity against Pseudomonas syringae pv. lachrymans in cucumber plant two seed leaves stage assessed as control efficacy from disease indices at 500 ug/mL at 18 to 30 degC and above 80%RH relative to control. The following applies: read-out: GI. A digest of the protocol:
(§3)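 Cucumber seeds germinated (soaked 2 h in water at 50 °C, kept moist 24 h at 28 °C) and grown in 1:1 vermiculite/peat; two-seed-leaf plants sprayed at 500 μg/mL, then inoculated 2 h later by spraying conidial (C. cassiicola, A. citrullina, P. cubensis), bacterial (P. syringae) or mycelial (S. sclerotiorum) suspension. Held 18-30 °C, >80% RH; four repeats; control efficacy = (CK−PT)/CK×100 from disease indices once untreated plants fully symptomatic.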

In assay [4] the test system is Pseudoperonospora cubensis. Kind of assay: Fungicidal activity against Pseudoperonospora cubensis in cucumber plant two seed leaves stage assessed as control efficacy from disease indices at 500 ug/mL at 18 to 30 degC and above 80%RH relative to control. The following applies: read-out: GI. A digest of the protocol:
as §3

The test system of assay [5] is Brassica rapa subsp. oleifera. In words: Herbicidal activity against Brassica rapa subsp. oleifera assessed as inhibition of root growth at 10 ug/mL at 28 degC. The essentials:
as §1

Assay [6] concerns Corynespora cassiicola. Kind of assay: Fungicidal activity against Corynespora cassiicola in cucumber plant two seed leaves stage assessed as control efficacy from disease indices at 500 ug/mL at 18 to 30 degC and above 80%RH relative to control. Conditions: read-out: GI. The essentials:
as §3

Assay [7] relates to Ascochyta. Kind of assay: Fungicidal activity against Ascochyta […] in cucumber plant two seed leaves stage assessed as control efficacy from disease indices at 500 ug/mL at 18 to 30 degC and above 80%RH relative to control. The following applies: read-out: GI. A digest of the protocol:
as §3

Assay [8] has as its system Echinochloa crus-galli. In words: Herbicidal activity against Echinochloa crus-galli (barnyard grass) assessed as inhibition of seedling growth at 100 ug/mL at 28 degC. The essentials: as §2
In assay [9] the test system is Sclerotinia sclerotiorum. Kind of assay: Fungicidal activity against Sclerotinia sclerotiorum in cucumber plant two seed leaves stage assessed as control efficacy from disease indices at 500 ug/mL at 18 to 30 degC and above 80%RH relative to control. Conditions: read-out: GI. A digest of the protocol:
as §3

For the compound `FC(F)(F)c1nn(CN2CCN(c3ncccn3)CC2)c(=S)n1/N=C/c1ccccc1`, the inhibition (usually how much of the control response was suppressed) at 100 µg/mL amounted to 66.8% in assay [1] and 0% in assay [8]. Further, the inhibition at 10 µg/mL in assay [2] is 0%; in assay [5], 49.2%. Further, the inhibition of growth at 500 µg/mL in assay [3] turned out to be 55.8%; in [4], 66.3%; in assay [6], 56.2%; in [7], 37.1%; in [9], 41.7%.

`Cc1ccnc(N2CCN(Cn3nc(C(F)(F)F)n(/N=C/c4ccc(C)c(C)c4)c3=S)CC2)n1`: the values for the inhibition at 100 µg/mL in assay [1] and in assay [8] were 11.2% and 27.8%, respectively. Moreover, the inhibition at 10 µg/mL in [2] and in assay [5] was 0% in each case. The inhibition of growth at 500 µg/mL in assay [3] is 22%; in [4], 69.5%; in assay [6], 38.7%; in assay [7], 70%; in [9] it was 51.9%.

For `Cc1cc(C)nc(N2CCN(Cn3nc(C(F)(F)F)n(/N=C/c4ccccc4[N+](=O)[O-])c3=S)CC2)n1`, the inhibition at 100 µg/mL came to 11.2% in assay [1] and 10.2% in assay [8]. Further, the inhibition at 10 µg/mL in [2] and in assay [5] was 0% throughout. Moreover, the inhibition of growth at 500 µg/mL in assay [3] worked out at 46.5%; in assay [4], 77.2%; in assay [6], 87.8%; in [7], 88.4%; in [9] it was 39.3%.

Consider `Cc1cc(C)nc(N2CCN(Cn3nc(C(F)(F)F)n(/N=C/c4ccccc4)c3=S)CC2)n1`, for which the inhibition at 100 µg/mL was 71.1% in [1] and 9.8% in [8]. Also, the inhibition at 10 µg/mL in assay [2] came out at 0%; in assay [5], 36.9%. In addition, the inhibition of growth at 500 µg/mL in [3] turned out to be 55%; in assay [4], 74.1%; in [6] it was 22.1%; in assay [7], 61.5%; in [9], 48%.

Turning to `COc1ccc(/C=N/n2c(C(F)(F)F)nn(CN3CCN(c4nccc(C)n4)CC3)c2=S)cc1`, the values for the inhibition at 100 µg/mL in assay [1] and in assay [8] were 30.3% and 34.3%, respectively. Moreover, the inhibition at 10 µg/mL in assay [2] worked out at 15.3%; in assay [5], 0%. Also, the inhibition of growth at 500 µg/mL in assay [3] amounted to 30.6%; in assay [4], 72.5%; in assay [6] it was 52.8%; in [7], 67.7%; in assay [9], 50.9%.

Take `Cc1cc(C)nc(N2CCN(Cn3nc(C(F)(F)F)n(/N=C/c4ccccc4F)c3=S)CC2)n1`: the inhibition at 100 µg/mL was determined as 72.4% in [1] and 33.2% in assay [8]. Further, the figures for the inhibition at 10 µg/mL in assay [2] and in assay [5] were 17.1% and 67.1%, respectively. Besides, the inhibition of growth at 500 µg/mL came out at 56.1% in assay [3]; 79.2% in assay [4]; 78.7% in assay [6]; 83.5% in assay [7]; 72% in [9].

In the case of `Cc1ccnc(N2CCN(Cn3nc(C(F)(F)F)n(/N=C/c4ccc(Cl)cc4)c3=S)CC2)n1`, the inhibition at 100 µg/mL in [1] came to 68.6%; in assay [8], 96.7%. Further, the inhibition at 10 µg/mL in assay [2] is 10.2%; in assay [5], 0%. Besides, the inhibition of growth at 500 µg/mL in [3] stood at 21.1%; in [4], 91.2%; in [6], 71.1%; in assay [7] it was 61.3%; in assay [9], 70.3%.

As to `FC(F)(F)c1nn(CN2CCN(Cn3nc(C(F)(F)F)n(/N=C/c4ccccc4)c3=S)CC2)c(=S)n1/N=C/c1ccccc1`, the inhibition at 100 µg/mL in assay [1] worked out at 35.1%; in [8] it was 25.1%. In addition, the inhibition at 10 µg/mL in assay [2] was 16.2%; in assay [5], 0%. In addition, the inhibition of growth at 500 µg/mL is 56.4% in assay [3]; 78.9% in assay [4]; 70.9% in [6]; 25.6% in [7]; 67.6% in [9].

(Values after ChEMBL document CHEMBL3045276, “Synthesis and biological activity of some novel trifluoromethyl-substituted 1,2,4-triazole and bis(1,2,4-triazole) Mannich bases containing piperazine rings” (2010).)
